High-throughput results as filed in PubChem.
CYP2C9 act – CYP2C9 (human) activation | P11712 | recombinant CYP2C9, luciferin-H conversion, luminescence; hits give high values; factor 1 = untreated enzyme, 0 = blocked | activation factor at 5 µM | hit rate 1.4% among 96,000;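 active = activation factor of 2 or more for CYP2C9 at a 5 µM dose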;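 also: 0 = sulfaphenazole-blocked wells and 1 = vehicle-only wells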
CYP2C19 act – increases human CYP2C19 enzyme activity; P33261; activation factor at 5 µM; AID 1025; recombinant CYP2C19, luciferin-H EGE luminescence; hits give high values; 0 = fully inhibited enzyme, 1 = untreated enzyme; 96,000 tested, under 10 active;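 active = activation factor of at least 2 at 5 µM in the primary screen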;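 also: 0 = wells with 2.5 mM tranylcypromine and 1 = vehicle-only wells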
Target sequence (P33261 whole entry, looked up): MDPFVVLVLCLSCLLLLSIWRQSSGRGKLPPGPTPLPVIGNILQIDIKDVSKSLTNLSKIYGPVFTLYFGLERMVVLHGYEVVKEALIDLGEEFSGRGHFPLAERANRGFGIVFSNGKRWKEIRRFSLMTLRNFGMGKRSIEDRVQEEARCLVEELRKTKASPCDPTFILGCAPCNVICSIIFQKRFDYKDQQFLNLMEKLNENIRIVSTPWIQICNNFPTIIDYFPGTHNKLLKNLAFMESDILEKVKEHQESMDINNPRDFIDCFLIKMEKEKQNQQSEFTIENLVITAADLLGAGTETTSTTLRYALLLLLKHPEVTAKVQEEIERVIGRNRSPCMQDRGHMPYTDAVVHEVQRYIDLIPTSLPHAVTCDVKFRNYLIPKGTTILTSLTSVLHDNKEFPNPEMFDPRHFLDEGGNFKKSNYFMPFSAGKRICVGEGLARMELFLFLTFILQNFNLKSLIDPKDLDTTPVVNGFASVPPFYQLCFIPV
Ecoli WT expand – growth inhibitors of E. coli BW25113 wild type; hit rate 0.15% among 98,000; growth inhibition, % at 100 µM; OD600 absorbance;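 active = growth inhibition above about 50% at one test dose, limit read from the data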;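 also: growth measured after 20 h incubation at 37 °C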
Ecoli tolC – E. coli tolC mutant growth inhibition; growth inhibition, % at 10 µM (by protocol); AID 573; E. coli BW25113 tolC mutant growth, OD615; hit rate 2.2% among 65,000;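 active = growth inhibition at or above a cutoff equal to the mean over every tested compound plus 3 SD, cut at about 60% in these data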;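 also: growth measured after 20 h incubation at 37 °C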
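Material: E. coli BW25113 ΔtolC::kan, tolC deletion mutant strain. Measure: percent growth inhibition. Schedule: 37 °C, 20 h exposure. Doses: single-point testing at 10 µM. Signal: A615 absorbance measurement. Buffer or medium: kanamycin-containing LB broth (50 µg/mL).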
CYP2C9 inh – human CYP2C9 inhibition | CYP2C9 Supersomes, luciferin-H conversion, luminescence | inhibition, % at 5 µM | hit rate 20% among 96,000 | AID 777;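 active = blocking of liver enzyme CYP2C9 beyond about 50% at 5 µM, limit read from the data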
CYP2C19 inh – human CYP2C19 inhibition | CYP2C19 Supersomes, luciferin-H EGE luminescence, 30 min | hit rate 21% among 96,000 | P33261 | AID 778 | inhibition, % at 5 µM;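 active = CYP2C19 inhibition above a set limit at 5 µM in the primary screen, cut at about 50% in these data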;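 also: plate controls were negative control wells for no effect and 2.5 mM tranylcypromine positive control for full effect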
Numbers without * were called inactive; . = not tested or not shown. This is a sample that favours compounds with a hit; in the whole collection about 29% have one here.

SMILES | CYP2C9 act | CYP2C19 act | Ecoli WT expand | Ecoli tolC | CYP2C9 inh | CYP2C19 inh
CC(C)CN(C(=O)COC(=O)Cc1c[nH]c2ccccc12)C1CCS(=O)(=O)C1 (stereo not given) | 0.9 | 0.7 | 5 | -6 | 7 | 28
CCOc1ccccc1C(=O)Nc1ccccc1O | 5.7* | 0.7 | 3 | 29 | -469 | 27
COc1ccc(Nc2ccc3nnc(-c4ccc(Br)cc4)n3n2)cc1 | 0.7 | 1.2 | 1 | . | 34 | -15
COc1ccc(C(=O)COC(=O)CCn2nnc(-c3cccs3)n2)cc1 | 1.1 | 1 | -15 | -20 | -6 | 1
Cc1ccc(Cn2ccc(NC(=O)CCSc3nc(-c4ccco4)cc(C(F)(F)F)n3)n2)cc1 | 0.1 | 0.2 | -23 | 31 | 93* | 81*
COc1ccc(C2C3=C(CC(C)(C)CC3=O)Nc3c2c(=O)[nH]c2nc(C)nn32)cc1 (stereo not given) | 0.9 | 1 | 2 | -7 | 12 | 4
CCNC(=O)CSc1nnc(-c2cccc(S(=O)(=O)N(CC)CC)c2)n1CCc1ccccc1 | 0.9 | 1.2 | 4 | . | 12 | -17
CCCCSc1nc(O)c(Cc2ccccc2)c(=O)[nH]1 | 0.8 | 0.9 | -1 | . | 22 | 13
CC(NC(=O)Nc1nnc(C(F)(F)F)s1)(C(F)(F)F)C(F)(F)F | 0.3 | 0.9 | 71* | 3 | 66* | 6
CCN(CC)C(=O)COc1cc(C)cc2oc(=O)cc(-c3ccccc3)c12 | 0.8 | 0.7 | -1 | . | 23 | 29
COC(=O)C1=C(C)N(CC(C)C)C(=O)C1 | 0.8 | 0.3 | -6 | . | 23 | 71*
COc1ccc(CCNC(=O)COC(=O)c2cnc(C)cn2)cc1 | 0.7 | 1 | 7 | . | 27 | 5
Nc1nonc1-c1noc(CCCN2C(=O)c3ccccc3C2=O)n1 | 0.9 | 0.4 | 4 | -1 | 12 | 57*
O=C1C2CCCN2C(c2ccc(Cl)cc2)N1c1nccs1 (stereo not given) | . | . | -12 | -1 | . | .
O=C(Nc1cccc(S(=O)(=O)N2CCOCC2)c1)c1cc2c(s1)CCC2 | 0 | 0.5 | -5 | . | 97* | 52*
Cc1cccc(N2CCN(C(=O)c3ccc4ncsc4c3)CC2)c1C | 0.7 | 0.3 | -1 | . | 28 | 66*
COc1ccc(S(=O)(=O)NCCc2c(C)nn(C)c2Oc2ccccc2)cc1 | 0.5 | 0.1 | 7 | . | 48 | 87*
Cc1ccc2[nH]c3c(N4CCN(Cc5ccc6c(c5)OCO6)CC4)ncnc3c2c1 | 0.1 | 0.5 | -7 | 7 | 88* | 50*
O=C(CSc1nc2ccccc2c(=O)n1Cc1ccco1)c1ccccc1 | 0.3 | 0.7 | -11 | 31 | 72* | 34
O=C(Nc1ccc(S(=O)(=O)C(F)F)cc1)c1cccc(S(=O)(=O)N2CCOCC2)c1 | 0.8 | 1.1 | 2 | 11 | 16 | -5
CCCc1nnc(NC(=O)CCC(=O)N2CCN(c3ccccn3)CC2)s1 | 0.9 | 1 | -2 | . | 13 | -2
O=C(Nc1ccc(N2CCCCC2)cc1)c1cccnc1 | 0.3 | 0.7 | -5 | -8 | 68* | 32
Cc1ccc(/C=C/C(=O)O)cc1S(=O)(=O)NCCO | 1.1 | 0.6 | -4 | . | -13 | 42
O=c1c(=NNc2ccccc2Cl)c(=O)c2ccccc12 | 0.7 | 0.4 | -15 | . | 32 | 60*
COc1ccc(NS(=O)(=O)c2ccc(-n3nnc4ccccc43)c([N+](=O)[O-])c2)cc1 | 0.1 | 0.3 | 2 | . | 93* | 74*
CCOC(=O)COc1nc(Nc2ccccc2C)nc(N(C)C)n1 | 0.6 | 0.6 | -1 | -5 | 36 | 35
CC(C)CNC(=S)NNC(=O)c1ccc(OC(F)F)cc1 | 0.9 | 0.7 | 14 | . | 9 | 26
